In ChEMBL document CHEMBL4699545, “Non-cytotoxic 1,2,3-triazole tethered fused heterocyclic ring derivatives display Tax protein inhibition and impair HTLV-1 infected cells” (Bioorg Med Chem, 2020):
Calls of active or inactive are those of the source. The calls are words filed in the database; no cut-off is given here.

test system: Huh-7; test: Cytotoxicity against human Huh-7 cells assessed as reduction in cell viability by measuring viability index at 50 uM after 72 hrs in presence of resazurin by resazurin reduction method; type: cell-based; settings: huh-7, 72 h
How it was run: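 Huh-7 cells (3.6 × 10⁴ cells/mL) were exposed to twofold serial dilutions in PBS, 10 points from 50 µM, for 72 h at 37 °C, 5% CO₂. Resazurin (10 µM) was added for the final 4 h and fluorescence read. Viability = RFU treated / mean RFU of 0.5% DMSO wells.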

Compound	Growth_index
Clc1ccc2c(NCCn3cc(CNc4ncnc5ccccc45)nn3)ccnc2c1	0
COc1cc2ncnc(NCc3cn(CC4CCN(Cc5ccccc5)CC4)nn3)c2cc1OC	0.65
COc1cc2ncnc(NCc3cn(CCNc4ccnc5cc(Cl)ccc45)nn3)c2cc1OC	0
Cc1cc(=O)oc2cc(OCc3cn(CC4CCN(Cc5ccccc5)CC4)nn3)ccc12	0.61
O=C1c2ccccc2C(=O)N1Cc1cn(CCNc2ccnc3cc(Cl)ccc23)nn1	0.85

test system: MT2; test: Cell cycle arrest in human MT2 cells infected with HTLV-1 assessed as accumulation at S phase at 50 uM incubated for 72 hrs by RNaseA/propidium iodide staining based FACSCalibur flow cytometry; type: functional; settings: not given
How it was run: (§1)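 MT-2 cells (3 × 10⁵/well) exposed to compound (300 µM stock, 100 µl added to 500 µl cells) for 72 h at 37 °C, 5% CO₂. Cells were PBS-washed and fixed in ice-cold 70% ethanol overnight at -20 °C, then RNase A treated 30 min at 37 °C and PI stained. 10,000 events were acquired and phase percentages modelled. Triplicate, mean ± SD; one-way ANOVA/Tukey versus 0.5% DMSO.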

Compound	Activity
Clc1ccc2c(NCCn3cc(CNc4ncnc5ccccc45)nn3)ccnc2c1	inactive
COc1cc2ncnc(NCc3cn(CC4CCN(Cc5ccccc5)CC4)nn3)c2cc1OC	inactive
COc1cc2ncnc(NCc3cn(CCNc4ccnc5cc(Cl)ccc45)nn3)c2cc1OC	inactive
O=C(Cn1cc(CSc2nc3ccccc3[nH]2)nn1)N1CCN(Cc2ccccc2)CC1	inactive
O=C(Cn1cc(CNc2ncnc3ccccc23)nn1)N1CCN(Cc2ccccc2)CC1	inactive
c1ccc(CN2CCC(Cn3cc(CNc4ncnc5ccccc45)nn3)CC2)cc1	inactive
Cc1cc(=O)oc2cc(OCc3cn(CC4CCN(Cc5ccccc5)CC4)nn3)ccc12	inactive
O=C1c2ccccc2C(=O)N1Cc1cn(CCNc2ccnc3cc(Cl)ccc23)nn1	Active

test system: MT2; test: Induction of apoptosis in human MT2 cells infected with HTLV-1 assessed as activation of caspase-3/7 at 50 uM measured after 72 hrs by CellEvent caspase 3/7 green detection reagent based assay; type: functional, cell-based; settings: not given
How it was run: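 MT-2 cells (3 × 10⁵/well) were exposed to compound (300 µM stock, 100 µl into 500 µl) for 72 h at 37 °C, 5% CO₂. CellEvent caspase-3/7 green reagent was added for 45 min at room temperature in the dark. 10,000 events were acquired, and the percentage of active caspase-3/7⁺ cells was taken within an FSC/SSC live-cell gate. Triplicate, mean ± SD, ANOVA/Tukey versus 0.5% DMSO.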

Compound	Activity
Clc1ccc2c(NCCn3cc(CNc4ncnc5ccccc45)nn3)ccnc2c1	Active
COc1cc2ncnc(NCc3cn(CC4CCN(Cc5ccccc5)CC4)nn3)c2cc1OC	Active
COc1cc2ncnc(NCc3cn(CCNc4ccnc5cc(Cl)ccc45)nn3)c2cc1OC	Active
Cc1cc(=O)oc2cc(OCc3cn(CC4CCN(Cc5ccccc5)CC4)nn3)ccc12	Active

test system: MT2; test: Cytotoxicity against human MT2 cells infected with HTLV-1 assessed as reduction in metabolic activity at 20 uM incubated for 72 hrs in presence of resazurin by resazurin reduction method; type: functional, cell-based; settings: not given
How it was run: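 Reference etoposide at 20 µM (final, 0.5% DMSO) served as the positive control in the MT-2 resazurin screen. Cells were incubated 72 h, with 10 µM resazurin added for the last 4 h, and fluorescence read at 590 nm. Three independent days.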

Compound	inhibition
COc1cc([C@@H]2c3cc4c(cc3[C@@H](O[C@@H]3O[C@@H]5CO[C@@H](C)O[C@H]5[C@H](O)[C@H]3O)[C@H]3COC(=O)[C@H]23)OCO4)cc(OC)c1O	Active

test system: MT2; test: Cell cycle arrest in human MT2 cells infected with HTLV-1 assessed as accumulation at G0/G1 phase at 50 uM incubated for 72 hrs by RNaseA/propidium iodide staining based FACSCalibur flow cytometry; type: functional; settings: not given; how it was run: as §1

Compound	Activity
Clc1ccc2c(NCCn3cc(CNc4ncnc5ccccc45)nn3)ccnc2c1	inactive
COc1cc2ncnc(NCc3cn(CC4CCN(Cc5ccccc5)CC4)nn3)c2cc1OC	inactive
COc1cc2ncnc(NCc3cn(CCNc4ccnc5cc(Cl)ccc45)nn3)c2cc1OC	inactive
O=C(Cn1cc(CSc2nc3ccccc3[nH]2)nn1)N1CCN(Cc2ccccc2)CC1	inactive
O=C(Cn1cc(CNc2ncnc3ccccc23)nn1)N1CCN(Cc2ccccc2)CC1	inactive
c1ccc(CN2CCC(Cn3cc(CNc4ncnc5ccccc45)nn3)CC2)cc1	inactive
Cc1cc(=O)oc2cc(OCc3cn(CC4CCN(Cc5ccccc5)CC4)nn3)ccc12	inactive

test system: not listed separately; test: Effect on HTLV-1 Tax expression in lentiviral pLVX-TET3G transduced human Jurkat LTR-GFP inducible Tax assessed as doxycyclin-treated GFP negative PI positive dead cells at 50 uM after 72 hrs by flow cytometry (reference value: 16.82 +/- 3.37 %); settings: not given

Compound	GFP-PI+ dead cells % [%]
Clc1ccc2c(NCCn3cc(CNc4ncnc5ccccc45)nn3)ccnc2c1	44.88
COc1cc2ncnc(NCc3cn(CCNc4ccnc5cc(Cl)ccc45)nn3)c2cc1OC	90.98

test system: MT2; test: Induction of apoptosis in human MT2 cells infected with HTLV-1 at 50 uM measured after 72 hrs by annexinV-Cy5/propidium iodide staining based FACSCalibur flow cytometry; type: functional, cell-based; settings: not given
How it was run: (§2)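 MT-2 cells (3 × 10⁵/well) were treated for 72 h at 37 °C, 5% CO₂, then stained with annexin-V Cy5/PI per kit. Within an FSC/SSC live-cell gate, total annexin-V⁺ cells (early PI⁻ plus late PI⁺) were counted by flow cytometry. 0.5% DMSO served as negative control and etoposide 20 µM as positive. Triplicate, mean ± SD, ANOVA/Tukey.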

Compound	Activity
Clc1ccc2c(NCCn3cc(CNc4ncnc5ccccc45)nn3)ccnc2c1	Active
COc1cc2ncnc(NCc3cn(CC4CCN(Cc5ccccc5)CC4)nn3)c2cc1OC	Active
COc1cc2ncnc(NCc3cn(CCNc4ccnc5cc(Cl)ccc45)nn3)c2cc1OC	Active
Cc1cc(=O)oc2cc(OCc3cn(CC4CCN(Cc5ccccc5)CC4)nn3)ccc12	Active

test system: MT2; test: Cell cycle arrest in human MT2 cells infected with HTLV-1 assessed as accumulation at G2/M phase at 50 uM incubated for 72 hrs by RNaseA/propidium iodide staining based FACSCalibur flow cytometry; type: functional; settings: not given; how it was run: as §1

Compound	Activity
Clc1ccc2c(NCCn3cc(CNc4ncnc5ccccc45)nn3)ccnc2c1	inactive
COc1cc2ncnc(NCc3cn(CC4CCN(Cc5ccccc5)CC4)nn3)c2cc1OC	inactive
COc1cc2ncnc(NCc3cn(CCNc4ccnc5cc(Cl)ccc45)nn3)c2cc1OC	inactive
O=C(Cn1cc(CSc2nc3ccccc3[nH]2)nn1)N1CCN(Cc2ccccc2)CC1	inactive
O=C(Cn1cc(CNc2ncnc3ccccc23)nn1)N1CCN(Cc2ccccc2)CC1	inactive
c1ccc(CN2CCC(Cn3cc(CNc4ncnc5ccccc45)nn3)CC2)cc1	inactive
Cc1cc(=O)oc2cc(OCc3cn(CC4CCN(Cc5ccccc5)CC4)nn3)ccc12	inactive

test system: MT2; test: Cytotoxicity against human MT2 cells infected with HTLV-1 assessed as reduction in metabolic activity at 50 uM incubated for 72 hrs in presence of resazurin by resazurin reduction method relative to control; type: functional; settings: not given
How it was run: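 MT-2 cells incubated with compound at a final 50 µM in 0.5% DMSO for 72 h at 37 °C, 5% CO₂. Resazurin (10 µM) was added for the final 4 h and fluorescence read at 590 nm; medium-only wells gave background. RFU normalized between 0.5% DMSO (0) and 20 µM etoposide (100) controls. Three independent days.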

Compound	inhibition at 50 µM [%]
Clc1ccc2c(NCCn3cc(CNc4ncnc5ccccc45)nn3)ccnc2c1	≥ 70
COc1cc2ncnc(NCc3cn(CC4CCN(Cc5ccccc5)CC4)nn3)c2cc1OC	≥ 70
COc1cc2ncnc(NCc3cn(CCNc4ccnc5cc(Cl)ccc45)nn3)c2cc1OC	≥ 70
O=C(Cn1cc(CSc2nc3ccccc3[nH]2)nn1)N1CCN(Cc2ccccc2)CC1	≥ 70
O=C(Cn1cc(CNc2ncnc3ccccc23)nn1)N1CCN(Cc2ccccc2)CC1	≥ 70
c1ccc(CN2CCC(Cn3cc(CNc4ncnc5ccccc45)nn3)CC2)cc1	≥ 70
Cc1cc(=O)oc2cc(OCc3cn(CC4CCN(Cc5ccccc5)CC4)nn3)ccc12	≥ 70
O=C1c2ccccc2C(=O)N1Cc1cn(CCNc2ccnc3cc(Cl)ccc23)nn1	≥ 70

test system: MT2; test: Cell cycle arrest in human MT2 cells infected with HTLV-1 assessed as accumulation at G2/M phase at 20 uM incubated for 72 hrs by RNaseA/propidium iodide staining based FACSCalibur flow cytometry; type: functional; settings: not given
How it was run: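 Etoposide 20 µM used as reference in MT-2 cell cycle assay: 3 × 10⁵ cells/well, 72 h at 37 °C. Ethanol fixation (70%, overnight -20 °C), RNase A 30 min at 37 °C, then PI staining. 10,000 events acquired by flow cytometry and G0/G1, S and G2/M fractions modelled. Triplicate, mean ± SD.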

Compound	Activity
COc1cc([C@@H]2c3cc4c(cc3[C@@H](O[C@@H]3O[C@@H]5CO[C@@H](C)O[C@H]5[C@H](O)[C@H]3O)[C@H]3COC(=O)[C@H]23)OCO4)cc(OC)c1O	inactive

test system: MT2; test: Induction of apoptosis in human MT2 cells infected with HTLV-1 at 50 uM measured after 72 hrs by annexinV-Cy5/propidium iodide staining based FACSCalibur flow cytometry (reference value: 18.7 +/- 5.33 %); type: functional; settings: not given; how it was run: as §2

Compound	Activity [%]
Cc1cc(=O)oc2cc(OCc3cn(CC4CCN(Cc5ccccc5)CC4)nn3)ccc12	39.96
